Measured values from ChEMBL document CHEMBL3102784, “Salicylanilide diethyl phosphates: synthesis, antimicrobial activity and cytotoxicity” (Bioorg Med Chem, 2014).
In brackets after ≈: the same amount, converted by molar mass. Activity calls are given as the source filed them. The rule behind the calls is not given here.

Columns and labels:
[1] = test system: Trichophyton mentagrophytes; assay: Antifungal activity against Trichophyton mentagrophytes 445 after 72 hrs by broth microdilution method; type: functional; conditions: Trichophyton mentagrophytes, 445, 72 h
How it was run: (§1)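 Filamentous dermatophyte tested by broth microdilution in RPMI 1640 with glutamine, fluconazole as reference. Value expressed as IC50 relative to growth control. Read at 72 and 120 h.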

Candida albicans [2] = assay: Antifungal activity against Candida albicans ATCC 44859 after 24 hrs by broth microdilution method; type: functional; conditions: ATCC 44859, 24 h
How it was run: (§2)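 Broth microdilution in RPMI 1640 with glutamine, fluconazole as reference. For yeasts, MIC is ≥80% growth reduction (IC80) versus control. For filamentous fungi, the value is expressed as IC50. Readings at 24 and 48 h.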

Nakaseomyces glabratus = assay: Antifungal activity against Candida glabrata 20/I at 500 micromol/L after 24 to 48 hrs by broth microdilution method; type: functional, organism-based; how it was run: as §2
Pichia kudriavzevii [3] = assay: Antifungal activity against Candida krusei E28 after 24 hrs by broth microdilution method; type: functional; conditions: E28, 24 h; how it was run: as §2
[4] = test system: Trichophyton mentagrophytes; assay: Antifungal activity against Trichophyton mentagrophytes 445 after 120 hrs by broth microdilution method; type: functional; conditions: Trichophyton mentagrophytes, 445, 120 h; how it was run: as §1
Mycobacterium avium [5] = assay: Antimycobacterial activity against isoniazid, rifampicin, ethambutol and ofloxacin-resistant Mycobacterium avium My 330/88 after 14 days; type: functional; conditions: My 330/88, 336 h
How it was run: (§3)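 Micromethod MIC in Šula's semisynthetic medium at 37 °C. Compounds added in DMSO at 1000 down to 0.032 µmol/L. Isoniazid standard in sterile water at 0.5–250 µmol/L. Inocula: H37Rv 10^3, M. avium 10^5, M. kansasii 10^4. Read at 14 and 21 d, plus 7 d for M. kansasii.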

Aspergillus fumigatus [6] = assay: Antifungal activity against Aspergillus fumigatus 231 after 48 hrs by broth microdilution method; type: functional; conditions: Aspergillus fumigatus, 231, 48 h; how it was run: as §2
Staphylococcus aureus [7] = assay: Antibacterial activity against Staphylococcus aureus CCM 4516/08 after 48 hrs by broth microdilution method; type: functional; conditions: CCM 4516/08, 48 h
How it was run: (§4)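 Broth microdilution in Mueller–Hinton broth, compounds dissolved in DMSO, tested over a dilution series from 500 downward. MIC taken as ≥95% growth reduction (IC95) versus drug-free control. Benzylpenicillin comparator. Readings at 24 and 48 h.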

Pseudomonas aeruginosa = assay: Antibacterial activity against Pseudomonas aeruginosa CCM 1961 at 500 micromol/L after 24 to 48 hrs by broth microdilution method; type: functional, organism-based; how it was run: as §4
Mycobacterium kansasii [8] = assay: Antimycobacterial activity against Mycobacterium kansasii 6509/96 after 14 days; type: functional; conditions: 6509/96, 336 h; how it was run: as §3
Pichia kudriavzevii [9] = assay: Antifungal activity against Candida krusei E28 after 48 hrs by broth microdilution method; type: functional; conditions: E28, 48 h; how it was run: as §2
Mycobacterium kansasii [10] = assay: Antimycobacterial activity against Mycobacterium kansasii My 235/80 after 14 days; type: functional; conditions: My 235/80, 336 h; how it was run: as §3
Klebsiella pneumoniae [11] = assay: Antibacterial activity against ESBL-positive Klebsiella pneumoniae J 14368/08 at 500 micromol/L after 24 to 48 hrs by broth microdilution method; type: functional, organism-based; how it was run: as §4
Staphylococcus aureus [12] = assay: Antibacterial activity against Staphylococcus aureus CCM 4516/08 after 24 hrs by broth microdilution method; type: functional; conditions: CCM 4516/08, 24 h; how it was run: as §4
Aspergillus fumigatus [13] = assay: Antifungal activity against Aspergillus fumigatus 231 after 24 hrs by broth microdilution method; type: functional; conditions: Aspergillus fumigatus, 231, 24 h; how it was run: as §2
Lichtheimia corymbifera [14] = assay: Antifungal activity against Absidia corymbifera 272 after 48 hrs by broth microdilution method; type: functional; conditions: Lichtheimia corymbifera, 272, 48 h; how it was run: as §2
Klebsiella pneumoniae [15] = assay: Antibacterial activity against Klebsiella pneumoniae D 11750/08 at 500 micromol/L after 24 to 48 hrs by broth microdilution method; type: functional, organism-based; how it was run: as §4
Mycobacterium kansasii [16] = assay: Antimycobacterial activity against Mycobacterium kansasii 6509/96 after 21 days; type: functional; conditions: 6509/96, 504 h; how it was run: as §3
Mycobacterium kansasii [17] = assay: Antimycobacterial activity against Mycobacterium kansasii My 235/80 after 21 days; type: functional; conditions: My 235/80, 504 h; how it was run: as §3
[18] = test system: Staphylococcus epidermidis; assay: Antibacterial activity against Staphylococcus epidermidis H 6966/08 after 48 hrs by broth microdilution method; type: functional; conditions: H 6966/08, 48 h; how it was run: as §4
Staphylococcus aureus [19] = assay: Antibacterial activity against methicillin-resistant Staphylococcus aureus H 5996/08 after 48 hrs by broth microdilution method; type: functional; conditions: H 5996/08, 48 h; how it was run: as §4
Staphylococcus aureus [20] = assay: Antibacterial activity against methicillin-resistant Staphylococcus aureus H 5996/08 after 24 hrs by broth microdilution method; type: functional; conditions: H 5996/08, 24 h; how it was run: as §4
Trichosporon asahii [21] = assay: Antifungal activity against Trichosporon asahii 1188 after 48 hrs by broth microdilution method; type: functional; conditions: Trichosporon asahii, 1188, 48 h; how it was run: as §2
Mycobacterium kansasii [22] = assay: Antimycobacterial activity against Mycobacterium kansasii My 235/80 after 7 days; type: functional; conditions: My 235/80, 168 h; how it was run: as §3
Mycobacterium avium [23] = assay: Antimycobacterial activity against isoniazid, rifampicin, ethambutol and ofloxacin-resistant Mycobacterium avium My 330/88 after 21 days; type: functional; conditions: My 330/88, 504 h; how it was run: as §3
HepG2 = assay: Cytotoxicity against human HepG2 cells after 24 hrs by CellTiter assay; type: cell-based; conditions: HepG2, 24 h
How it was run: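 HepG2 cells (passage 27–33) in MEM with 10% FBS, L-glutamine and NEAA, seeded at 1×10^4 per well. Treated next day with compounds at 0.1–100 µM (or 0.1–25 µmol/L), triplicates, <1% DMSO, for 24 h at 37 °C, 5% CO2. MTS reagent added for 2 h, absorbance read at 490 nm. IC50 taken against untreated (100%) and 10% DMSO (0%) controls.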

Trichosporon asahii [24] = assay: Antifungal activity against Trichosporon asahii 1188 after 24 hrs by broth microdilution method; type: functional; conditions: Trichosporon asahii, 1188, 24 h; how it was run: as §2
Candida tropicalis = assay: Antifungal activity against Candida tropicalis 156 at 500 micromol/L after 24 to 48 hrs by broth microdilution method; type: functional, organism-based; how it was run: as §2
[25] = test system: Mycobacterium tuberculosis; assay: Antimycobacterial activity against Mycobacterium tuberculosis H37Rv My 331/88 after 21 days; type: functional; conditions: H37Rv My 331/88, 504 h; how it was run: as §3
Enterococcus sp. = assay: Antibacterial activity against Enterococcus sp. J 14365/08 at 500 micromol/L after 24 to 48 hrs by broth microdilution method; type: functional, organism-based; how it was run: as §4
Mycobacterium kansasii [26] = assay: Antimycobacterial activity against Mycobacterium kansasii 6509/96 after 7 days; type: functional; conditions: 6509/96, 168 h; how it was run: as §3
[27] = test system: Mycobacterium tuberculosis; assay: Antimycobacterial activity against Mycobacterium tuberculosis H37Rv My 331/88 after 14 days; type: functional; conditions: H37Rv My 331/88, 336 h; how it was run: as §3
Lichtheimia corymbifera [28] = assay: Antifungal activity against Absidia corymbifera 272 after 24 hrs by broth microdilution method; type: functional; conditions: Lichtheimia corymbifera, 272, 24 h; how it was run: as §2
Candida albicans [29] = assay: Antifungal activity against Candida albicans ATCC 44859 after 48 hrs by broth microdilution method; type: functional; conditions: ATCC 44859, 48 h; how it was run: as §2
Escherichia coli = assay: Antibacterial activity against Escherichia coli CCM 4517 at 500 micromol/L after 24 to 48 hrs by broth microdilution method; type: functional, organism-based; how it was run: as §4
[30] = test system: Staphylococcus epidermidis; assay: Antibacterial activity against Staphylococcus epidermidis H 6966/08 after 24 hrs by broth microdilution method; type: functional; conditions: H 6966/08, 24 h; how it was run: as §4

| Compound | MIC50 [1] [µM] | MIC80 (Candida albicans [2]) [µM] | Activity (Nakaseomyces glabratus) | MIC80 (Pichia kudriavzevii [3]) [µM] | MIC50 [4] [µM] | MIC (Mycobacterium avium [5]) [µM] | MIC50 (Aspergillus fumigatus [6]) [µM] | MIC95 (Staphylococcus aureus [7]) [µM] | Activity (Pseudomonas aeruginosa) | MIC (Mycobacterium kansasii [8]) [µM] | MIC80 (Pichia kudriavzevii [9]) [µM] | MIC (Mycobacterium kansasii [10]) [µM] | Activity (Klebsiella pneumoniae [11]) | MIC (Mycobacterium kansasii [16]) [µM] | MIC (Mycobacterium kansasii [17]) [µM] | MIC (Mycobacterium kansasii [22]) [µM] | MIC (Mycobacterium avium [23]) [µM] | MIC [25] [µM] | MIC (Mycobacterium kansasii [26]) [µM] | MIC [27] [µM] | other results |
| --- | --- | --- | --- | --- | --- | --- | --- | --- | --- | --- | --- | --- | --- | --- | --- | --- | --- | --- | --- | --- | --- |
| CCOP(=O)(OCC)Oc1ccc(Br)cc1C(=O)Nc1ccc(F)cc1 | 500 (≈ 223 µg/mL) | > 500 | inactive | > 500 | 500 (≈ 223 µg/mL) | 32 (≈ 14.3 µg/mL) | > 500 | > 500 | inactive | 8 (≈ 3.57 µg/mL) | > 500 | 16 (≈ 7.14 µg/mL) | inactive | 16 (≈ 7.14 µg/mL) | 16 (≈ 7.14 µg/mL) | 8 (≈ 3.57 µg/mL) | 32 (≈ 14.3 µg/mL) | 8 (≈ 3.57 µg/mL) | 8 (≈ 3.57 µg/mL) | 8 (≈ 3.57 µg/mL) | MIC95 (Staphylococcus aureus [12]): > 500 µM; MIC50 (Aspergillus fumigatus [13]): > 500 µM; MIC50 (Lichtheimia corymbifera [14]): > 500 µM; Activity (Klebsiella pneumoniae [15]): inactive; MIC95 [18]: > 500 µM; MIC95 (Staphylococcus aureus [19]): 500 µM (≈ 223 µg/mL); MIC95 (Staphylococcus aureus [20]): 500 µM (≈ 223 µg/mL); MIC80 (Trichosporon asahii [21]): > 500 µM; IC50 (HepG2): 7.4 µM; MIC80 (Trichosporon asahii [24]): > 500 µM; Activity (Candida tropicalis): inactive; Activity (Enterococcus sp.): inactive; MIC50 (Lichtheimia corymbifera [28]): > 500 µM; MIC80 (Candida albicans [29]): > 500 µM; Activity (Escherichia coli): inactive; MIC95 [30]: > 500 µM |
| CCOP(=O)(OCC)Oc1cc(Cl)ccc1C(=O)Nc1ccc(Cl)c(Cl)c1 | 7.81 (≈ 3.54 µg/mL) | > 500 | inactive | > 500 | 7.81 (≈ 3.54 µg/mL) | 16 (≈ 7.24 µg/mL) | > 500 | > 500 | inactive | 4 (≈ 1.81 µg/mL) | > 500 | 4 (≈ 1.81 µg/mL) | inactive | 4 (≈ 1.81 µg/mL) | 4 (≈ 1.81 µg/mL) | 2 (≈ 0.905 µg/mL) | 16 (≈ 7.24 µg/mL) | 4 (≈ 1.81 µg/mL) | 4 (≈ 1.81 µg/mL) | 4 (≈ 1.81 µg/mL) | MIC95 (Staphylococcus aureus [12]): 500 µM (≈ 226 µg/mL); MIC50 (Aspergillus fumigatus [13]): > 500 µM; MIC50 (Lichtheimia corymbifera [14]): > 500 µM; Activity (Klebsiella pneumoniae [15]): inactive; MIC95 [18]: > 500 µM; MIC95 (Staphylococcus aureus [19]): > 500 µM; MIC95 (Staphylococcus aureus [20]): 500 µM (≈ 226 µg/mL); MIC80 (Trichosporon asahii [21]): > 500 µM; IC50 (HepG2): 1.92 µM; MIC80 (Trichosporon asahii [24]): > 500 µM; Activity (Candida tropicalis): inactive; Activity (Enterococcus sp.): inactive; MIC50 (Lichtheimia corymbifera [28]): > 500 µM; MIC80 (Candida albicans [29]): > 500 µM; Activity (Escherichia coli): inactive; MIC95 [30]: 250 µM (≈ 113 µg/mL) |
| NNC(=O)c1ccncc1 [ISONIAZID] |  |  |  |  |  | 250 (≈ 34.3 µg/mL) |  |  |  | 4 (≈ 0.549 µg/mL) |  | > 250 |  | 4 (≈ 0.549 µg/mL) | > 250 | > 250 | > 250 | 1 (≈ 0.137 µg/mL) | 2 (≈ 0.274 µg/mL) | 0.5 (≈ 0.0686 µg/mL) |  |
